# From ChEMBL document CHEMBL1926538, “3,5-Disubstituted-thiazolidine-2,4-dione analogs as anticancer agents: design, synthesis and biological characterization” (Eur J Med Chem, 2012)
# Activity calls are given as the source filed them. The rule behind the calls is not given here.
# Key:
# U-937 [1] = assay: Induction of apoptosis in human U937 cells assessed as necrotic cells at 10 uM after 3 hrs by annexinV-propidium iodide staining-based flow cytometric analysis (reference value: 2.3%); type: functional
# U-937 [2] = assay: Induction of apoptosis in human U937 cells assessed as late apoptotic cells at 10 uM after 3 hrs by annexinV-propidium iodide staining-based flow cytometric analysis (reference value: 8.6%); type: functional
# U-937 [3] = assay: Induction of apoptosis in human U937 cells assessed as viable cells at 10 uM after 3 hrs by annexinV-propidium iodide staining-based flow cytometric analysis (reference value: 86.3%); type: functional; conditions: U-937, 3 h, read-out: Activity
# U-937 [4] = assay: Induction of apoptosis in human U937 cells assessed as early apoptotic cells at 3 uM after 18 hrs by annexinV-propidium iodide staining-based flow cytometric analysis (reference value: 4.3%); type: functional
# U-937 [5] = assay: Induction of apoptosis in human U937 cells assessed as necrotic cells at 3 uM after 6 hrs by annexinV-propidium iodide staining-based flow cytometric analysis (reference value: 1.2%); type: functional
# U-937 [6] = assay: Antiproliferative activity in human U937 cells assessed as inhibition of DNA synthesis at 10 to 30 uM after 24 hr by [3H]thymidine incorporation assay; type: functional, cell-based
# Procedure, shortened: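 U937 cells, 2 × 10⁴/well, incubated with compound at various concentrations for 1 h or 24 h in presence of 1 µCi [³H]-thymidine. Cells harvested and counted by liquid scintillation. Incorporation expressed as % inhibition versus control. Significance by one-way ANOVA.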
# [7] = biological target: Serine/threonine-protein kinase Sgk1 (Homo sapiens) (UniProt O00141); assay: Inhibition of SGK1 at 10 uM
# Chain of Serine/threonine-protein kinase Sgk1 (Homo sapiens) (O00141 whole entry): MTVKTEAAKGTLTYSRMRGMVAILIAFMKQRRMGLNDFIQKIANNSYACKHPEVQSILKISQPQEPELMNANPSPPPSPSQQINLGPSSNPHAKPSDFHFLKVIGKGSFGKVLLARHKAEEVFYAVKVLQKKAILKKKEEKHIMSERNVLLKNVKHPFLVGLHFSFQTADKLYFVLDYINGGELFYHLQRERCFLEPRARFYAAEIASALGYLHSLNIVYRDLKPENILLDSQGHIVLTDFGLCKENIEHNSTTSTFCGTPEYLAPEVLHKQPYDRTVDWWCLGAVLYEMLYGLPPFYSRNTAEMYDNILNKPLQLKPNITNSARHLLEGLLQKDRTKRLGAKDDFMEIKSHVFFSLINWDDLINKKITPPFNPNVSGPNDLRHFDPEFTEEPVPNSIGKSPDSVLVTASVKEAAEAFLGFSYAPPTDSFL
# [8] = biological target: Ribosomal protein S6 kinase alpha-1 (Homo sapiens) (UniProt Q15418); assay: Inhibition of RSK1 at 10 uM
# [9] = biological target: MAP kinase-activated protein kinase 5 (Homo sapiens) (UniProt Q8IW41); assay: Inhibition of PRAK at 10 uM
# [10] = Inhibition of PKGa at 10 uM
# [11] = biological target: Serine/threonine-protein kinase pim-2 (Homo sapiens) (UniProt Q9P1W9); assay: Inhibition of PIM2 at 10 uM
# [12] = biological target: Phosphatidylinositol 4,5-bisphosphate 3-kinase catalytic subunit alpha isoform (Homo sapiens) (UniProt P42336); assay: Inhibition of PI3Kalpha at 10 uM
# [13] = biological target: Serine/threonine-protein kinase PAK 2 (Homo sapiens) (UniProt Q13177); assay: Inhibition of PAK2 at 10 uM
# Chain of Serine/threonine-protein kinase PAK 2 (Homo sapiens) (Q13177 whole entry): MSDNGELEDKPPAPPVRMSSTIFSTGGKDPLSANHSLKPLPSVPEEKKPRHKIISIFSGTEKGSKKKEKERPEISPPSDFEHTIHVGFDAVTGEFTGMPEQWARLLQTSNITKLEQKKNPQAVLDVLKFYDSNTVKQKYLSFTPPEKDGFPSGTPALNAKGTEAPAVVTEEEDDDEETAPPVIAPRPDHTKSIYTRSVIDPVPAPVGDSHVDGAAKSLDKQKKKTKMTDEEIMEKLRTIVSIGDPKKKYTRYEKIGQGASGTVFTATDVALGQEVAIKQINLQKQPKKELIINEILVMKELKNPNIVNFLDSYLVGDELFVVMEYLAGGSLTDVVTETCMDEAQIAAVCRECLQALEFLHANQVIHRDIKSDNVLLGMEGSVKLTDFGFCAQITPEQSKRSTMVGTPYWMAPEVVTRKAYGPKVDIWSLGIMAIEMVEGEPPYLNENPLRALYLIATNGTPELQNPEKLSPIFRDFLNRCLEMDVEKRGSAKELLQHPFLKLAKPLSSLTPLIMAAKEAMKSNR
# [14] = biological target: Ribosomal protein S6 kinase alpha-5 (Homo sapiens) (UniProt O75582); assay: Inhibition of MSK1 at 10 uM
# Chain of Ribosomal protein S6 kinase alpha-5 (Homo sapiens) (O75582 whole entry, looked up): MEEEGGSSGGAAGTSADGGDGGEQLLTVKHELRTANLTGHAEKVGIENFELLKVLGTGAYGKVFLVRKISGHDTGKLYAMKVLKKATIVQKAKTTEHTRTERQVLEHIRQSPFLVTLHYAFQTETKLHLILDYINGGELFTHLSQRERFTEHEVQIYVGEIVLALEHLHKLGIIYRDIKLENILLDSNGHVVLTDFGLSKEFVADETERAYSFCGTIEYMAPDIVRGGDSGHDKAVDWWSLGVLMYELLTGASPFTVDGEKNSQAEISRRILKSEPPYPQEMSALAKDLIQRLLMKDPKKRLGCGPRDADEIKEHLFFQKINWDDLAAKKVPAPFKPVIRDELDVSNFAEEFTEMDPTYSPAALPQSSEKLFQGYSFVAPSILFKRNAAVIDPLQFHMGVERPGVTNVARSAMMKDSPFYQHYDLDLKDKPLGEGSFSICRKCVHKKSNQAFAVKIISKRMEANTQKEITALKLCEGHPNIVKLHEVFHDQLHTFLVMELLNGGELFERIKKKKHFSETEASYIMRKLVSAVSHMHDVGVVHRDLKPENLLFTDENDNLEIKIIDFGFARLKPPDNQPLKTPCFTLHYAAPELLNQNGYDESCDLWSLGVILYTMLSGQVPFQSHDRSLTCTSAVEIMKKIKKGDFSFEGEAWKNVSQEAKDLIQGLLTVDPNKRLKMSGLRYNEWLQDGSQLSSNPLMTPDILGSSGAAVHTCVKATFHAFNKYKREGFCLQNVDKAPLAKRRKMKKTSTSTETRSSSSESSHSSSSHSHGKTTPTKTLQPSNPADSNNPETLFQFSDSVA
# [15] = biological target: Dual specificity mitogen-activated protein kinase kinase 2 (Homo sapiens) (UniProt P36507); assay: Inhibition of MEK2 at 10 uM
# [16] = biological target: Serine/threonine-protein kinase MARK1 (Homo sapiens) (UniProt Q9P0L2); assay: Inhibition of MARK1 at 10 uM
# Chain of Serine/threonine-protein kinase MARK1 (Homo sapiens) (Q9P0L2 whole entry, looked up): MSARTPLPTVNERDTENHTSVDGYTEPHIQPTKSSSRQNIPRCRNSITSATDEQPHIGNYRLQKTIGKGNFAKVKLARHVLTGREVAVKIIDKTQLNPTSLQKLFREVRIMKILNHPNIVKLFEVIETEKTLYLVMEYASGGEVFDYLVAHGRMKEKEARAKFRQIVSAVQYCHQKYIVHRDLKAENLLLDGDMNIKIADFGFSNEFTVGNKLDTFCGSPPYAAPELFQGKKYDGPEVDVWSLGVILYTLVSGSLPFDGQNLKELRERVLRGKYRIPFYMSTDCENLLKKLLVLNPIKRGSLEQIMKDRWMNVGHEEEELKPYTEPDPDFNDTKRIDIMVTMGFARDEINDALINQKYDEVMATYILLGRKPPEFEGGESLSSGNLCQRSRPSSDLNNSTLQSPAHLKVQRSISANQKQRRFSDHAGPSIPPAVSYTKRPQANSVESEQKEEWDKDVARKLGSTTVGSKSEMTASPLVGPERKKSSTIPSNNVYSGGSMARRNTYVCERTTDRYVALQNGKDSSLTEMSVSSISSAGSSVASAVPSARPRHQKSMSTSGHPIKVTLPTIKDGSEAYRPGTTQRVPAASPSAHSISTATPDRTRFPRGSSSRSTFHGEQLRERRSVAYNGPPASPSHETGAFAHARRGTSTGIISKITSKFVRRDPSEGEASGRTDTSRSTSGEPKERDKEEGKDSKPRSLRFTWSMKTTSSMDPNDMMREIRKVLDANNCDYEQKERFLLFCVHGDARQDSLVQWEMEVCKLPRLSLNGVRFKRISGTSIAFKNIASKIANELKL
# [17] = biological target: MAP kinase-activated protein kinase 2 (Homo sapiens) (UniProt P49137); assay: Inhibition of MAPKAPK2 at 10 uM
# Chain of MAP kinase-activated protein kinase 2 (Homo sapiens) (P49137 whole entry, looked up): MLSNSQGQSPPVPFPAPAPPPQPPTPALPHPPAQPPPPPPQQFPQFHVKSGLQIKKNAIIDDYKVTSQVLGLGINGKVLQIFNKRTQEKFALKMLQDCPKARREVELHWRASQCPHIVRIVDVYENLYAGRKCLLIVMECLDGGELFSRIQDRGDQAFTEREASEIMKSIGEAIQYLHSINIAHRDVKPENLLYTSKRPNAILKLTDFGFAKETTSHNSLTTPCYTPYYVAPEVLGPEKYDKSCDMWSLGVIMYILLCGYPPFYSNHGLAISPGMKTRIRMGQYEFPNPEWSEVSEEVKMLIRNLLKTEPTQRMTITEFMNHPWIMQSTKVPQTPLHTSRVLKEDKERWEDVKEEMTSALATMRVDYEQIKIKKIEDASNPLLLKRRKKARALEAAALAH
# [18] = biological target: Tyrosine-protein kinase Lyn (Homo sapiens) (UniProt P07948); assay: Inhibition of LYN at 10 uM
# Chain of Tyrosine-protein kinase Lyn (Homo sapiens) (P07948 2-512 limits assumed): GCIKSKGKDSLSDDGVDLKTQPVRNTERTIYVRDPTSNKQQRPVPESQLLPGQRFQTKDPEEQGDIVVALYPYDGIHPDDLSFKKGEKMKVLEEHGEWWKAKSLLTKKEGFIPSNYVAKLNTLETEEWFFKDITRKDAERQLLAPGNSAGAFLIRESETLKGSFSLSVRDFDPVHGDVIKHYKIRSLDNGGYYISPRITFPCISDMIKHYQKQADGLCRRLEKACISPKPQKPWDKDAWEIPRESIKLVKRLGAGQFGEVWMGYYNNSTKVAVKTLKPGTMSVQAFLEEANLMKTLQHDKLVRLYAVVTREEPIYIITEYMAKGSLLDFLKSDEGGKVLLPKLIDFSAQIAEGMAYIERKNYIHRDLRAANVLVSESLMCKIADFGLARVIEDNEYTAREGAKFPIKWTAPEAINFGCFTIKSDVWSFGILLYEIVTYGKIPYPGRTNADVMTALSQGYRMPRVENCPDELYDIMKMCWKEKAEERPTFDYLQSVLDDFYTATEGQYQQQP
# [19] = biological target: Tyrosine-protein kinase Lck (Homo sapiens) (UniProt P06239); assay: Inhibition of LCK at 10 uM
# Chain of Tyrosine-protein kinase Lck (Homo sapiens) (P06239 2-509 limits assumed): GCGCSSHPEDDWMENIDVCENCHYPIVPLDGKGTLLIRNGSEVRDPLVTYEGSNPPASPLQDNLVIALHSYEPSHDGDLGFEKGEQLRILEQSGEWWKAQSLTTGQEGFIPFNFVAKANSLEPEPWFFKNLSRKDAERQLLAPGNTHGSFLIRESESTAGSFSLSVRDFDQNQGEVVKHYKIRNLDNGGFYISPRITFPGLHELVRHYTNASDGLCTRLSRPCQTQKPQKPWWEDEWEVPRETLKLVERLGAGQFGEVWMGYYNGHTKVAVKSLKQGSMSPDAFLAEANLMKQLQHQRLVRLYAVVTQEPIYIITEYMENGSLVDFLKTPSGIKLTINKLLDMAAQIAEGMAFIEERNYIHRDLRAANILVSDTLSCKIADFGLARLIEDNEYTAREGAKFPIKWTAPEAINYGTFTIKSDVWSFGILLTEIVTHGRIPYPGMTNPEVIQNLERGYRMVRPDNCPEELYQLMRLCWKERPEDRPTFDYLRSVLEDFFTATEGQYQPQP
# [20] = biological target: Mitogen-activated protein kinase 1 (Homo sapiens) (UniProt P28482); assay: Inhibition of Erk2 at 10 uM
# Chain of Mitogen-activated protein kinase 1 (Homo sapiens) (P28482 whole entry): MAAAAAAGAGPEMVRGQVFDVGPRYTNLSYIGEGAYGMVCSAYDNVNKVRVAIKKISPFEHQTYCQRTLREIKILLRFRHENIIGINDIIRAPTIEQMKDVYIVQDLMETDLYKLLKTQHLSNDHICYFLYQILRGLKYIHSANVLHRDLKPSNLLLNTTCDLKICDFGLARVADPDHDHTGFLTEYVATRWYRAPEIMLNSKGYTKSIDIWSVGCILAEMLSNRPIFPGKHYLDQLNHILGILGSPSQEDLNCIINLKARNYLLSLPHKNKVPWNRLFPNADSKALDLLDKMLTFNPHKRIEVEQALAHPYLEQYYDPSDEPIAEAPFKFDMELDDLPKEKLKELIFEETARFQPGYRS
# [21] = biological target: Dual specificity tyrosine-phosphorylation-regulated kinase 1A (Homo sapiens) (UniProt Q13627); assay: Inhibition of DYRK1a at 10 uM
# [22] = biological target: RAF proto-oncogene serine/threonine-protein kinase (Homo sapiens) (UniProt P04049); assay: Inhibition of c-Raf at 10 uM
# Chain of RAF proto-oncogene serine/threonine-protein kinase (Homo sapiens) (P04049 whole entry): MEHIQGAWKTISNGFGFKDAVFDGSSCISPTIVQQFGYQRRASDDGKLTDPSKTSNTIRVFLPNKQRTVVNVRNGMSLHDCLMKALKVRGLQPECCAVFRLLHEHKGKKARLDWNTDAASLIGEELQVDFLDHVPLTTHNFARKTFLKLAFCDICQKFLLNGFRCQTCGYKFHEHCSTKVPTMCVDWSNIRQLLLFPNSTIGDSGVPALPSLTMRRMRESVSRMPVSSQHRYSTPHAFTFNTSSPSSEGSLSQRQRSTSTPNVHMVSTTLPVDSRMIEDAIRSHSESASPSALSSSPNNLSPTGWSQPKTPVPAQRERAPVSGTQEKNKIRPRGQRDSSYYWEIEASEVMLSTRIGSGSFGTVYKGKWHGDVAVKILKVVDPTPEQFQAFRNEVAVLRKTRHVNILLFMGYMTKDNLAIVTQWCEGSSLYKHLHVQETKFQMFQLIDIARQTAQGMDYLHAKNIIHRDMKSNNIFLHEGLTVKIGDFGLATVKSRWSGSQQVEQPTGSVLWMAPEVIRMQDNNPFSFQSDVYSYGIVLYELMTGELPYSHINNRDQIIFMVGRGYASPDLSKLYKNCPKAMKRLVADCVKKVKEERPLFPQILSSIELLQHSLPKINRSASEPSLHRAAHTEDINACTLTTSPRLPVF
# [23] = biological target: Calcium/calmodulin-dependent protein kinase type II subunit beta (Homo sapiens) (UniProt Q13554); assay: Inhibition of CAMK2 at 10 uM
# [24] = biological target: Tyrosine-protein kinase BTK (Homo sapiens) (UniProt Q06187); assay: Inhibition of BTK at 10 uM
# [25] = biological target: 5'-AMP-activated protein kinase catalytic subunit alpha-2 (Homo sapiens) (UniProt P54646); assay: Activation of AMPK in human U937 cells assessed as increase in phosphorylated AMPK level at 1 to 10 uM after 1 hr by Western blot analysis; type: cell-based; conditions: U-937
# Procedure, shortened: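 Cells at 5 × 10⁵/mL in growing medium, RPMI 1640 with 10% heat-inactivated FBS, 37 °C, 5% CO₂, exposed 1 h. Lysed by sonication in SDS sample buffer with protease inhibitors plus 1 mM orthovanadate and pyrophosphate, boiled 5 min. Immunoblot probed with rabbit polyclonal anti-phospho-AMPK (Thr172) 1:1000, HRP secondary, chemiluminescence. α-Tubulin reprobe as loading control. One of three independent experiments shown.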
# U-937 [26] = assay: inhibition of PI3K-mediated 4-EBP1 phosphorylation in human U937 cells 1 to 10 uM after 1 hr by Western blot analysis; type: cell-based
# Procedure, shortened: (§1)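 Cells in RPMI 1640 with 10% heat-inactivated FBS, 37 °C, 5% CO2; treated in growing medium (DU145 24 h; U937 1 h at 5 × 10⁵/mL). Lysed by sonication in SDS sample buffer with protease inhibitors plus 1 mM orthovanadate and pyrophosphate, boiled 5 min. Blots blocked in 5% milk, primary antibodies 1:1000 overnight at 4 °C, HRP secondary 1:2000, chemiluminescence; α-tubulin loading control.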
# U-937 [27] = assay: Inhibition of PI3K-mediated Akt phosphorylation in human U937 cells at 3 uM after 1 hr by Western blot analysis; type: cell-based
# [28] = biological target: RAF proto-oncogene serine/threonine-protein kinase (Homo sapiens) (UniProt P04049); assay: Inhibition of raf-mediated MEK phosphorylation in human U937 cells at 3 uM after 1 hr by Western blot analysis; type: cell-based; conditions: U-937; procedure, shortened: as §1
# U-937 [29] = assay: Cell cycle arrest in human U937 cells assessed as sub-diploid apoptotic fraction at 15 uM after 24 hrs by propidium iodide staining-based flow cytometric analysis; type: functional
# Procedure, shortened: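 Cells cultured in RPMI 1640 with 10% FBS and treated 24 h at the indicated concentrations. Stained with propidium iodide for 4 h at 4 °C in the dark. Flow cytometry gave the percentage of cells in G₀/G₁, S, G₂/M and sub-G₁ phases.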
# DU-145 [30] = assay: Induction of apoptosis in human DU145 cells assessed as early apoptotic cells at 20 uM after 24 hrs by annexinV-propidium iodide staining-based flow cytometric analysis (reference value: 3.8%); type: functional
# DU-145 [31] = assay: Induction of apoptosis in human DU145 cells assessed as viable cells at 20 uM after 24 hrs by annexinV-propidium iodide staining-based flow cytometric analysis (reference value: 89%); type: functional; conditions: DU-145, 24 h, read-out: Activity
# [32] = Induction of apoptosis in human M12 cells assessed as late apoptotic cells at 20 uM after 24 hrs by annexinV-propidium iodide staining-based flow cytometric analysis (reference value: 4.7%); type: functional
# [33] = Induction of apoptosis in human M12 cells assessed as early apoptotic cells at 20 uM after 24 hrs by annexinV-propidium iodide staining-based flow cytometric analysis (reference value: 13.6%); type: functional
compound,measurement,setting,value
NCCN1C(=O)S/C(=C\CCC2CCCCC2)C1=O,Activity,U-937 [1],2.4%
same,Activity,U-937 [2],11%
same,viability at 10 µM,U-937 [3],62.8%
same,Activity,U-937 [4],3.5%
same,Activity,U-937 [5],2.1%
same,Activity,U-937 [6],Active
same,inhibition,[7],14%
same,inhibition,[8],2%
same,inhibition,[9],4%
same,inhibition,[10],-2%
same,inhibition,[11],38%
same,inhibition,[12],45%
same,inhibition,[13],10%
same,inhibition,[14],6%
same,inhibition,[15],27%
same,inhibition,[16],0%
same,inhibition,[17],3%
same,inhibition,[18],0%
same,inhibition,[19],4%
same,inhibition,[20],11%
same,inhibition,[21],-5%
same,inhibition,[22],-1%
same,inhibition,[23],60%
same,inhibition,[24],12%
same,Activity,[25],Active
same,inhibition,U-937 [26],Active
same,inhibition,U-937 [27],Active
same,inhibition,[28],Active
same,Activity,U-937 [29],64.3%
same,Activity,DU-145 [30],8.3%
same,viability at 20 µM,DU-145 [31],65.5%
same,Activity,[32],60.5%
same,Activity,[33],29.2%
